For assay [1], the species on record is Homo sapiens. The experiment in a line: In vitro inhibition of aggregation of human platelet rich plasma induced by adenosine diphosphate. The format is functional. The note with it: read-out: I50.
The species named for assay [2] is Homo sapiens. As to the kind of experiment: In vitro inhibition of aggregation of human platelet rich plasma induced by arachidonic acid. The class given is functional. The note with it: read-out: I50.
Assay [3] is filed under the species Cavia porcellus. As to the kind of experiment: Competitive antagonism of 11,9-epoxymethano-PGH2-induced contraction in guinea pig trachea. The class given is functional.
The species named for assay [4] is Rattus norvegicus. The experiment in a line: Competitive antagonism of 11,9-epoxymethano-PGH2-induced contraction in rat aorta. The class given is functional.
The species entered for assay [5] is Rattus norvegicus. As to the kind of experiment: Maximal contraction of rat stomach induced by serotonin at 0.1 uM concentration. The class given is functional.
Assay [6] is filed under the species Rattus norvegicus. The experiment in a line: Maximal contraction of rat stomach induced by serotonin. The class given is functional. The method in brief:
(§1)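 Rat stomach strip; test compound concentration giving 50% of the maximal contraction produced by 3.0 × 10⁻⁷ M serotonin (A50). Where reported as a percentage, value is the maximum contraction seen at the stated test concentration. n = 8.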

The species entered for assay [7] is Rattus norvegicus. The experiment in a line: Maximal contraction of rat stomach induced by serotonin at 30 uM concentration. The class given is functional. An outline of the steps: as §1
For assay [8], the species on record is Rattus norvegicus. As to the kind of experiment: Concentration required to elicit 50% of the maximal contraction of rat stomach induced by serotonin. The format is functional. An outline of the steps:
as §1

Assay [9] has as its target T1, Thromboxane A2 receptor (Rattus norvegicus, UniProt P34978).
T1 sequence (P34978 whole entry): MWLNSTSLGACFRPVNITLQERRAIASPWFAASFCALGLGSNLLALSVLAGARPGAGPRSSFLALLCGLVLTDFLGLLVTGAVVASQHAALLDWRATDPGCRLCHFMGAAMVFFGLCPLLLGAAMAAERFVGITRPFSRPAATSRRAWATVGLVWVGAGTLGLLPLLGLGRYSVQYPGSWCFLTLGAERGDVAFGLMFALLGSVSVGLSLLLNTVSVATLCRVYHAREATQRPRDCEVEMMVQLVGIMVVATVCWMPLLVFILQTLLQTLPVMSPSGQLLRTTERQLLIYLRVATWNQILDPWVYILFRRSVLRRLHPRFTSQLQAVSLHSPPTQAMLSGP
As to the kind of experiment: Antagonistic activity against Thromboxane A2 receptor in rat aorta in the presence of 11,9-epoxymethano-PGH2. The format is functional, tissue-based.

The target in assay [10] is Thromboxane A2 receptor (Cavia porcellus). As to the kind of experiment: Antagonistic activity against Thromboxane A2 receptor in guinea pig trachea in the presence of 9,11-azo-PGH2. As to conditions: read-out: I50.
For assay [11] the target is unchanged. As to the kind of experiment: Antagonistic activity against Thromboxane A2 receptor in guinea pig trachea in the presence of 11,9-epoxymethano-PGH2. As to conditions: read-out: pA2 (converted).

Bounds are passed on as bounds.

Consider `CCCCC(C)(C)[C@H](O)/C=C/C1C2CCC(O2)C1C/C=C\CCCC(=O)O` (some centres undefined), for which the IC50 in assay [1] was over 1000 µM; in [2], 1.1 µM.

In the case of `O=C(O)CCC/C=C\C[C@H]1C2CCC(O2)[C@H]1CNNC(=O)Nc1ccccc1` (some centres undefined), the Kb amounted to 0.0013 µM in [3] and 0.00066 µM in assay [4].

Turning to `C[C@@H](c1ccc(O)cc1)[C@H](O)/C=C/C1C2CCC(O2)C1C/C=C\CCCC(=O)O` (some centres undefined), the IC50 in assay [1] worked out at 950 µM; in assay [2], 0.24 µM. The Contraction in assay [5] was determined as 21%.

Take `C[C@@H](c1ccccc1)[C@H](O)/C=C/[C@@H]1C2CCC(O2)[C@@H]1C/C=C\CCC(C)(C)C(=O)O` (some centres undefined): the IC50 in assay [2] is 260 µM.

In the case of `C[C@@H](c1ccccc1)[C@H](O)/C=C/[C@@H]1C2CCC(O2)[C@@H]1CC/C=C/CCC(=O)O` (some centres undefined), in assay [2], the IC50 was 25 µM.

Consider `C[C@@H](c1ccccc1)[C@H](O)/C=C/[C@@H]1C2CCC(O2)[C@@H]1C/C=C\C/C=C/C(=O)O` (some centres undefined), for which the IC50 in assay [2] was determined as 3.8 µM.

As for `C[C@H](c1ccccc1)[C@H](O)/C=C/C1C2CCC(O2)[C@H]1C/C=C\CCCC(=O)O` (some centres undefined), the IC50 in [1] was over 1000 µM; in assay [2], 3.1 µM. In assay [6], this compound yielded a Contraction of 0%.

With `C[C@@H](c1ccccc1)[C@H](O)/C=C/[C@@H]1C2CCC(O2)[C@@H]1C/C=C\CCCc1nnn[nH]1` (some centres undefined), the IC50 in [2] came to 3.2 µM.

As to `CC(C/C=C\C[C@H]1C2CCC(O2)[C@H]1/C=C/[C@@H](O)[C@@H](C)c1ccccc1)CC(=O)O` (some centres undefined), the IC50 in assay [2] was 12 µM.

For `O=C(O)CCC/C=C\CC1C2CCC(O2)C1/C=C/[C@@H](O)C1CCCCC1` (some centres undefined), the IC50 in assay [1] was determined as 0.9 µM; in [2] it was 0.4 µM. Moreover, the Contraction in assay [7] came out at 9%.

With `C[C@@H](c1ccccc1)[C@H](O)/C=C/[C@@H]1C2CCC(O2)[C@@H]1C/C=C\COCC(=O)O` (some centres undefined), in assay [2], the IC50 stood at 3.4 µM.

Regarding `C[C@@H](c1ccc(O)c(I)c1)[C@H](O)/C=C/C1C2CCC(O2)C1C/C=C\CCCC(=O)O` (some centres undefined), the IC50 is over 1000 µM in assay [1] and 0.93 µM in assay [2].

Turning to `CC(CC/C=C\C[C@H]1C2CCC(O2)[C@H]1/C=C/[C@@H](O)[C@@H](C)c1ccccc1)C(=O)O` (some centres undefined), in assay [2], the IC50 was determined as 25 µM.

As for `C[C@H](c1ccccc1)[C@H](O)/C=C/C1C2CCC(O2)[C@@H]1C/C=C\CCCC(=O)O` (some centres undefined), the values for the IC50 in assay [1] and in assay [2] were over 100 µM and 730 µM, respectively.

On to `CCCCC[C@H](O)/C=C/C1C2CCC(O2)C1C/C=C\CCCC(=O)O` (some centres undefined), for which the A50 in assay [8] worked out at 0.4 µM. For the same compound, the IC50 in assay [1] stood at 300 µM; in assay [2], 1.7 µM.

For the compound `O=C(O)CCC/C=C\CC1C2CCC(O2)C1/C=C/[C@@H](O)COc1ccccc1` (some centres undefined), the A50 in assay [8] was 6 µM.

In assay [8], `O=C(O)CCC/C=C\CC1C2CCC(O2)C1/C=C/[C@@H](O)CCc1ccccc1` (some centres undefined) displayed an A50 of 3.7 µM. Further, the IC50 in assay [1] is over 1000 µM; in assay [2], 1.2 µM.

On to `C[C@@H](c1ccccc1)[C@H](O)/C=C/C1C2CCC(O2)C1C/C=C\CCCC(=O)O` (some centres undefined), for which the Kb in [9] was 0.00794 µM; in [3] it was 0.0121 µM; in assay [4] it was 0.0135 µM; in [11] it was 0.01 µM. The IC50 was over 1000 µM in assay [1], 1.98 µM in assay [10] and 0.65 µM in [2]. Besides, in [6], the Contraction came to 0%.
